Bioassay records from PubChem BioAssay.
SIAE inh – human SIAE inhibitors, primary screen, biochemical, fluorescence polarization, FP-Rh probe, 1536-well HTS | SIAE FP-Rh probe binding | inhibition, % at 9.66 µM | 0.69% of 370,000 active | AID 1053197, 2014;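 active = inhibition above a cutoff: mean of compounds within the control limits plus 3 SD of those, cut at about 17% in these data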;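 also: 0% = plate median of compound wells and 100% = probe without SIAE protein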
HTRA1 inhibitor – HTRA1 serine protease inhibitors, primary screen, biochemical, fluorescence polarization, HTS; recombinant HTRA1, FP-rhodamine activity-based probe; Q92743; inhibition, % at 5.96 µM; 0.5% of 340,000 active; in the data active = inhibition above about 36%;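 also: 0% = enzyme with DMSO and 100% = wells lacking enzyme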
Target sequence (Q92743 whole entry, looked up): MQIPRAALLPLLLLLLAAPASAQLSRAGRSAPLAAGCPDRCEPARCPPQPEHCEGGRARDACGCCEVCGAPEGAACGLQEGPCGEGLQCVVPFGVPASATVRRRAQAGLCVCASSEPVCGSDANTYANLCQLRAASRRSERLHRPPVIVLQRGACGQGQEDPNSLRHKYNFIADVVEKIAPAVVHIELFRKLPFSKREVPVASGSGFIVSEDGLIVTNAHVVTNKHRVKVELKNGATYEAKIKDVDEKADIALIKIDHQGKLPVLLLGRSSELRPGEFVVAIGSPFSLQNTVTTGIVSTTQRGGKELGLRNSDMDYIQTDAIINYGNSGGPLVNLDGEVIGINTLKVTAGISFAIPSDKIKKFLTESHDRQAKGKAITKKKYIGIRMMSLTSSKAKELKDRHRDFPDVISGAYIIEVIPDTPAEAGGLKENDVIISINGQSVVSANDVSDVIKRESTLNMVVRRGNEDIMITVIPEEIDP
TCR-CD3 inh – inhibitors of human TCR-CD3 interaction, primary screen, biochemical, fluorescence, TAMRA-labeled TCR probe; T-cell receptor (TCR); inhibition, % at 9.4 µM; 0.37% of 360,000 active; in the data active = inhibition above about 19%;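 also: recombinant mutant TCR 2C K166C tagged with TAMRA read by polarization; 0% = receptor in buffer alone and 100% = receptor with positive control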
PRMT1 inh – PRMT1 methyltransferase inhibitors, primary screen, biochemical, fluorescence polarization. recombinant PRMT1, activity-based probe fluorescence polarization. inhibition, % at 2.79 µM. 1.3% of 370,000 active;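 active = inhibition above about 21% made by adding two undisclosed values, limit read from the data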
ABHD4 inh – ABHD4 inhibitors, primary screen, biochemical, fluorescence polarization, mouse; (Lyso)-N-acylphosphatidylethanolamine lipase (Mus musculus), Q8VD66; purified mABHD4, FP-Rh probe fluorescence polarization; AID 720543, 2013; inhibition, % at 8.92 µM; 0.54% of 370,000 active;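 active = inhibition exceeding the mean over every tested compound plus 3 SD, cut at about 30% in these data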;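 also: 0% = plate median of compound wells and 100% = S159A mutant with DMSO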
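Material: mouse ABHD4 enzyme, wild type; Benchmarks: S159A mutant high control, sample median low control; Buffer or medium: HEPES pH 7.0, NaCl, Pluronic buffer; Signal: fluorescence polarization; Read-out: percent inhibition of probe binding, normalized to plate controls; Timing: pre-incubation 45 min, probe exposure 60 min, at 25 °C; Dosing: 8.92 µM, single dose.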
PRMT1 confirm – PRMT1 methyltransferase inhibitors, confirmation, biochemical, fluorescence polarization, triplicate | recombinant His-PRMT1, activity-based probe fluorescence polarization | AID 687036, 2013 | inhibition, % at 2.79 µM | shares compounds with PRMT1 inh | 42% of 3,300 active;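 active = mean inhibition across replicates above the hit cutoff derived for the earlier primary screen, cut at about 22% in these data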
Active calls of the source: *; . = not tested or not shown. Shown are actives, neighbours in structure and some others; about 2.7% of the full set was active somewhere.

SMILES	SIAE inh	HTRA1 inhibitor	TCR-CD3 inh	PRMT1 inh	ABHD4 inh	PRMT1 confirm
Cc1cc(C(O)c2ncc(-c3ccc(Oc4ccccc4)cc3)[nH]2)ccc1F (centres undefined)	-2.9	.	2.1	-9.1	-2.5	.
O=C(NC(Cc1c[nH]c2ccccc12)C(=O)OCC(=O)c1cccc2ccccc12)c1cccs1 (centres undefined)	-20.9	-44.4	1.4	50.3*	-48.4	-0.7
C(=N\N1CCOCC1)/c1cn(-c2ccccc2)nc1-c1ccccc1	-1.9	-2.6	-2.0	96.1*	-2.7	-1.8
CC1=C(C(=O)OCCC(C)C)C(c2ccc3c(c2)OCO3)NC(=O)N1 (centres undefined)	-3.0	-2.1	-2.1	5.8	3.0	.
COc1cccc(N2CCN(S(=O)(=O)c3cc4c(cc3C)N(C)CCO4)CC2)c1	12.8	-3.9	1.3	-0.5	-17.4	.
CCOC(=O)c1c(C)nsc1NCc1ccccc1	-7.2	-5.9	-9.7	27.5*	9.8	2.4
O=C(NCc1cccc(C(F)(F)F)c1)O[C@H]1CC[C@@]23CCCN2C(=O)CCC[C@H]3C1	4.2	.	.	-2.4	3.3	.
O=C(COC(=O)CCNS(=O)(=O)c1cccs1)Nc1ccccc1	0.2	2.6	11.3	-7.0	1.2	.
O=C(O)c1cc(N2C(=O)C=CC2=O)cc(N2C(=O)C=CC2=O)c1	4.2	-2.5	5.7	74.8*	24.4	96.5*
CC(C)CN1C(=O)[C@@]2(CC(=O)N(C)C2c2ccccc2)c2cc(-n3cc(C(C)(C)O)nn3)ccc21 (some centres undefined)	0.9	.	.	0.0	-2.4	.
C/C(CC(=O)Nc1cc(C)ccn1)=N\NC(=O)c1cccc(C)c1	-2.6	-0.7	-5.6	-1.0	0.1	.
CCN1CC=C2C(C1)C(c1ccc(Cl)s1)C(C#N)=C(N)C2(C#N)C#N (centres undefined)	3.7	2.4	13.6	30.3*	9.3	36.3*
CC(=O)Nc1ccc(SCC(=O)c2c(N)n(Cc3ccccc3)c(=O)n(C)c2=O)cc1	-2.0	-2.8	2.3	25.4*	1.4	17.8
O=C(Cc1ccc(Cl)c(Cl)c1)Nc1ccc2[nH]c(=O)[nH]c2c1	-30.8	-23.8	1.4	-4.2	-45.7	.
Cc1ccc2oc(-c3cc(NC(=O)c4ncn[nH]4)ccc3O)nc2c1	-33.3	-1.1	8.3	-4.5	-0.6	.
O=C(CSc1nnc(Cc2cccs2)n1-c1ccccc1)Nc1ccccc1-c1ccccc1	1.4	.	.	2.2	-2.0	.
CCC(/C=C1\Sc2ccc(OC)cc2N1CCO)=C\c1sc2ccc(OC)cc2[n+]1CCO	-14.3	-153.3	-125.4	69.8*	-234.7	7.0
CCCCCCCCN1C(=O)[C@H](CC(=O)NCCC(C)C)C[C@@]2(C(=O)OC)CCCCC=C12	-6.6	.	6.3	0.0	0.8	.
Cc1sc2nc(CSCC(=O)NC3(C#N)CCCCC3)[nH]c(=O)c2c1C	3.4	1.9	-2.4	25.1*	-2.2	5.0
Cc1ccc(SC(CC(=O)c2ccc(C)cc2)C(=O)O)cc1 (centres undefined)	1.1	-2.9	4.8	59.3*	5.2	68.9*
Cc1ccc(/C=C2\CC(C)CC3=C2NC(=S)NC3c2ccc(C)cc2)cc1 (centres undefined)	-1.6	-22.3	2.4	38.0*	13.7	30.2*
CCOC(=O)c1ccc(NC(=O)CSCCC(=O)O)cc1	-5.5	1.1	-2.2	2.8	1.1	.
CCC(CO)n1c(SCc2cc(=O)oc3cc(C)ccc23)nc2ccccc2c1=O (centres undefined)	-3.5	-30.0	6.8	77.2*	-16.6	67.0*
CC1=C[C@@H]2[C@H]3C(=O)N(Cc4ccccc4)C(=O)[C@H]3[C@@H]1[C@@H]1O[C@@]3(C(=O)N(C)c4ccccc43)C3=C(CCCC3=O)N21	-5.3	.	2.2	-3.9	-0.6	.
Cc1ccc2c(c1)CCCN2CC(=O)N(C)c1c(N)n(Cc2ccccc2)c(=O)[nH]c1=O	4.7	-7.0	-15.7	32.9*	-16.5	3.3
SMILES	SIAE inh	HTRA1 inhibitor	TCR-CD3 inh	PRMT1 inh	ABHD4 inh	PRMT1 confirm
COc1ccc(S[C@]2(C(=O)N3CCN(C(C)=O)CC3)CC(=O)N[C@@H]2c2ccc(OC)cc2)cc1	-0.8	.	.	8.1	6.7	.
Cc1sc(NC(=O)c2ccccc2)c(C(=O)c2ccccc2)c1C	-1.4	-22.2	4.3	30.5*	-7.5	7.8
COc1ccc(Cl)cc1NC(=O)CSc1sc2c(O)cc(=O)[nH]c2c1C#N	-55.7	-43.6	9.2	28.7*	-10.9	3.4
Cc1ccc(CN(C)C(=O)C2CCC(=O)N(CCc3ccccc3)C2)o1 (centres undefined)	1.9	5.3	2.8	10.8	4.9	.
Cc1cc(Cl)ccc1NNC(=O)c1cccs1	4.8	3.1	-3.9	2.9	3.4	.
CCCC(C)c1nnc(NC(=O)c2cc(C(=O)OC)cc([N+](=O)[O-])c2)s1 (centres undefined)	-1.7	-4.7	0.9	28.6*	6.1	54.3*
CCC(=O)N(C)CCc1cc2c(c(OC)c1/C=N/NC(=O)c1ccc(Br)cc1)OCO2	6.5	-7.7	2.9	-0.7	4.2	.
Cc1ccc(S(=O)(=O)SCCCSS(=O)(=O)c2ccc(C)cc2)cc1	7.6	-0.9	-2.9	95.7*	6.1	91.5*
Cc1cccc(-c2n[nH]c(=S)n2/N=C/C=C/c2ccco2)c1	5.2	32.7	13.9	46.2*	22.3	10.6
COc1ccc(-c2cc(C(=O)NN=Cc3ccccc3F)[nH]n2)cc1	-1.1	.	.	-1.4	-12.3	.
COc1ccc(-c2nc(C(=O)O)cs2)cc1OC	2.5	4.0	6.5	1.0	-0.7	.
CCc1cc(Cn2nc(-c3ccccc3)cc2C(=O)NCc2cccc(Br)c2)on1	-109.2	-113.8	0.5	1.8	-115.8	.
CN(NC(=O)/C=C/C(=O)O)c1ncc(C(F)(F)F)cc1Cl	4.9	5.5	2.1	34.9*	3.6	5.7
O/N=C1\CCC\C1=C/c1ccco1	5.1	8.0	3.0	2.4	2.7	.
S=C(NCCNC(=S)Nc1ccccc1)Nc1ccccc1	7.4	2.4	-4.7	-0.1	-2.9	.
CCOC(=O)C1=CC[C@@H](c2ccccc2)N(S(=O)(=O)c2ccc(C)cc2)[C@H]1C#N	3.7	.	3.8	27.5*	6.7	22.3*
CCCCN1C(=O)C(CC(=O)NCCc2ccccn2)CC(C(=O)N(CC)CC)=C1C (centres undefined)	7.5	10.5	-2.5	1.8	7.1	.
Cc1ccc(S(=O)(=O)CCCS(=O)(=O)c2ccc(C)cc2)cc1	-2.5	-2.4	-4.4	2.1	1.3	.
